# Source: ChEMBL document CHEMBL1137356, “Tricyclic imidazoline derivatives as potent and selective adenosine A1 receptor antagonists” (J Med Chem, 2006)
# What was measured:
# [1] = molecular target: Adenosine receptors; A1 & A2a (Homo sapiens) (UniProt P30542+P29274); assay: Selectivity for human adenosine A1 receptor over adenosine A2A receptor; format: protein assay
# [2] = molecular target: Adenosine receptors; A1 & A2b (Homo sapiens) (UniProt P30542+P29275); assay: Selectivity for human adenosine A1 receptor over adenosine A2B receptor; format: protein assay
# Adenosine receptor A1 [3] = molecular target: T1, Adenosine receptor A1 (Rattus norvegicus, UniProt P25099); assay: Displacement of [3H]DPCPX from adenosine A1 receptor in rat cerebral cortex; format: tissue-based
# T1 sequence (P25099 whole entry): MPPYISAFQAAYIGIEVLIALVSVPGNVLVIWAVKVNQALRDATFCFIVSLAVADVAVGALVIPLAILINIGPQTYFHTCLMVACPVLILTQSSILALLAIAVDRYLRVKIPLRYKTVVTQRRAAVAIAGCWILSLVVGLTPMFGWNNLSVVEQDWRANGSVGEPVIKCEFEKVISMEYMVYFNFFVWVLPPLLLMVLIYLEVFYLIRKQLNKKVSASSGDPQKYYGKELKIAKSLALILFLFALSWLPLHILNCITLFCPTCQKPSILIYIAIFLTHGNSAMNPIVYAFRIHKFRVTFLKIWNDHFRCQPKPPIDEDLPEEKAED
# How it was run: (§1)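 Rat brain membranes (cerebral cortex for A1, striatum for A2A) homogenized in 10 mM EDTA/10 mM Na-HEPES pH 7.4 with protease inhibitors, washed, stored at -80 °C. 40-70 µg protein incubated in triplicate with radioligand plus seven competitor concentrations in HEPES/EDTA buffer with 2 units/mL adenosine deaminase, 2.5 h, 21 °C. A1: [3H]DPCPX 2 nM, nonspecific with 10 µM NECA; A2A: [3H]ZM241385 0.5-1.2 nM, nonspecific with 10 µM XAC. GF/C filtration; single-site fit, Cheng-Prusoff Ki.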
# [4] = molecular target: Adenosine receptor A2a (Rattus norvegicus) (UniProt P30543); assay: Displacement of [3H]ZM-241385 from adenosine A2A receptor in rat striatal membrane at 10 uM relative to control; format: cell membranes; settings: Striatum
# Adenosine receptor A2a (Rattus norvegicus), sequence (P30543 whole entry): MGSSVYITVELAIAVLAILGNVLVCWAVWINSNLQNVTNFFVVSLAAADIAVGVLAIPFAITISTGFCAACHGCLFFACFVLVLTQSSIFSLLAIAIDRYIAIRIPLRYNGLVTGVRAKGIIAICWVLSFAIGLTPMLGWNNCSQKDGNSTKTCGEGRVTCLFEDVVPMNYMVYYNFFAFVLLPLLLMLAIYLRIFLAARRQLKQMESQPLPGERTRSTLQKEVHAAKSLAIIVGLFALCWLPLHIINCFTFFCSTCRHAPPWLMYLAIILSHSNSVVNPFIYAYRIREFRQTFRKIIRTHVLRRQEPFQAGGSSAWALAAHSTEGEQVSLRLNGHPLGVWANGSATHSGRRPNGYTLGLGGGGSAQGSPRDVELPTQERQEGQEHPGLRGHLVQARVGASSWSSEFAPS
# Adenosine receptor A2a [5] = molecular target: Adenosine receptor A2a (Homo sapiens, UniProt P29274); assay: Displacement of [125I]ZM-241385 from human adenosine A2A receptor
# Adenosine receptor A2a (Homo sapiens, UniProt P29274), sequence (P29274 whole entry): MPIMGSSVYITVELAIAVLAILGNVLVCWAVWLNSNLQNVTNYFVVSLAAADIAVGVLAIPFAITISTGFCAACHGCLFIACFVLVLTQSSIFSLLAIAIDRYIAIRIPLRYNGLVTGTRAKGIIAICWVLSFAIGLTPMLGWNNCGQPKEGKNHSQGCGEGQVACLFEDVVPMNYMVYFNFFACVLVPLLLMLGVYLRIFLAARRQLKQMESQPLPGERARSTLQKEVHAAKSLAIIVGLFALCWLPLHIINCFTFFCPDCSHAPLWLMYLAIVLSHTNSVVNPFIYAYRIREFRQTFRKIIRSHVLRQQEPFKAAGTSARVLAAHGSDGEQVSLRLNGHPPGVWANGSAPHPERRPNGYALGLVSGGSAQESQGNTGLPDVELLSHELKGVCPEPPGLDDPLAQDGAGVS
# Adenosine receptor A2a [6] = molecular target: Adenosine receptor A2a (Rattus norvegicus, UniProt P30543); assay: Displacement of [3H]ZM-241385 from adenosine A2A receptor in rat striatal membrane; format: cell membranes, Striatum; how it was run: as §1
# Adenosine receptor A2a (Rattus norvegicus, UniProt P30543), sequence (P30543 whole entry): as the sequence (P30543 whole entry) above
# Adenosine receptor A2b = molecular target: T2, Adenosine receptor A2b (Homo sapiens, UniProt P29275); assay: Displacement of [125I]3-(4-aminobenzyl)-8-phenyloxyacetate-1-propyl-xanthine from human adenosine A2B receptor
# T2 sequence (P29275 whole entry): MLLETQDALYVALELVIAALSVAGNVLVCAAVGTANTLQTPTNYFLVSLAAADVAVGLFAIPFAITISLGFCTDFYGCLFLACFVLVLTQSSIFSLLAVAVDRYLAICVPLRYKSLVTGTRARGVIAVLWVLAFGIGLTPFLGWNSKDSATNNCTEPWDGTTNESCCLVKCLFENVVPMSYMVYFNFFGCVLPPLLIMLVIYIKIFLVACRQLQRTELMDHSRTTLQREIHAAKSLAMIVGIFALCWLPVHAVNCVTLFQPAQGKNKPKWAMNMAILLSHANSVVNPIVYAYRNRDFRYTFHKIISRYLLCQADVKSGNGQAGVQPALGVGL
# Adenosine receptor A1 [7] = molecular target: T3, Adenosine receptor A1 (Homo sapiens, UniProt P30542); assay: Displacement of [125I]ABA from human adenosine A1 receptor
# T3 sequence (P30542 whole entry): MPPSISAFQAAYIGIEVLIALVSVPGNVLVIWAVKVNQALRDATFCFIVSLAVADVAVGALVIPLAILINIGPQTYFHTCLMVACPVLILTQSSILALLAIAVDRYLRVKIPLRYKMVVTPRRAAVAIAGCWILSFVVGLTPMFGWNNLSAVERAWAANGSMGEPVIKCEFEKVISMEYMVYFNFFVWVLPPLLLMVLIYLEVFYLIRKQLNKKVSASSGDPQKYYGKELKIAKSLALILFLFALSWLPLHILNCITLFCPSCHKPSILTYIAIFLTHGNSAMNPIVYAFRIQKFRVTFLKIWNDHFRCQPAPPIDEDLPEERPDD
# Adenosine receptor A1 [8] = molecular target: T1, Adenosine receptor A1; assay: Intrinsic activity at adenosine A1 receptor assessed as blockade of CPA in isolated spontaneously beating rat atria; format: functional; settings: read-out: pA2 (converted)
# Adenosine receptor A3 = molecular target: T4, Adenosine receptor A3 (Homo sapiens, UniProt P0DMS8); assay: Displacement of [125I]ABA from human adenosine A3 receptor
# T4 sequence (P0DMS8 whole entry): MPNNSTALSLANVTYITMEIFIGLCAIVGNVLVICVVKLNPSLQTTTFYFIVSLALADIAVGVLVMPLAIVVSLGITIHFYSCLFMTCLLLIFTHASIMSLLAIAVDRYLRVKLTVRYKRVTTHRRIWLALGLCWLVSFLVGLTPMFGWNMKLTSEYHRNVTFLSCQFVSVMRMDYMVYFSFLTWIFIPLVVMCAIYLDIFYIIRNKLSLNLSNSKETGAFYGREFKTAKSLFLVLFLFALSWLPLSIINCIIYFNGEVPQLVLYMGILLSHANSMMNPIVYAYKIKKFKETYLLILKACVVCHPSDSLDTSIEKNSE
# [9] = Clearance in rat at 1 mg/kg, po; format: ADME, organism-based; parameters: dose 1 mg/kg, route oral; settings: in vivo
# How it was run: (§2)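 Rats given 1 mg/kg orally and intravenously to obtain pharmacokinetic parameters.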
# Rattus norvegicus [10] = assay: Sodium excretion level in po dosed rat diuresis model; format: ADME, organism-based
# How it was run: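 Rats held in metabolic cages and dosed by gavage as 0.5% cmc suspension at several doses; urine collected for 4 h and sodium excretion (UNaV) measured.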
# [11] = Oral bioavailability in rat at 1 mg/kg, iv and po; format: ADME, organism-based; settings: in vivo; how it was run: as §2
# Rattus norvegicus [12] = assay: Volume of distribution in rat at 1 mg/kg, po; format: ADME, organism-based; parameters: dose 1 mg/kg, route oral; settings: in vivo; how it was run: as §2
# [13] = (§3) AUC(last) in rat at 1 mg/kg, po; format: ADME, organism-based, Plasma; parameters: time 0 - last, dose 1 mg/kg, route oral; settings: plasma; how it was run: as §2
# [14] = Half life in rat 1 mg/kg, po; format: ADME, organism-based; parameters: dose 1 mg/kg, route oral; settings: in vivo; how it was run: as §2
# Rattus norvegicus [15] = assay: as §3; format: ADME, organism-based, Plasma; parameters: time 0 - last, dose 1 mg/kg, route oral; settings: in vivo; how it was run: as §2
# [16] = Aqueous solubility of the compound; format: physicochemical
# Adenosine receptors; A1 & A2a (Homo sapiens), sequence (P29274 whole entry, looked up, one chain of several): as the sequence (P29274 whole entry) above
compound,measurement,setting,value
CCCN1C(=O)N2C[C@@H](C(C)C)N=C2c2[nH]c(C34CCC(O)(CC3)CC4)nc21 [listing 1 of 2 here],Ratio Ki,[1],46
same,Ratio Ki,[2],57
CCCN1C(=O)N2C[C@@H](CC)N=C2c2[nH]c(C34CCC(O)(CC3)CC4)nc21 [listing 1 of 2 here],Ratio Ki,[1],200
same,Ratio Ki,[2],26
CCCN1C(=O)N2C[C@H](C(C)CC)N=C2c2[nH]c(C34CCC(O)(CC3)CC4)nc21 (stereo partly specified),Ki,Adenosine receptor A1 [3],14 nM
same,Activity,[4],91%
CCCN1C(=O)N2C[C@@H](CC)N=C2c2[nH]c(C34CCC(C(=O)O)(CC3)CC4)nc21,Activity,[4],48%
CCCN1C(=O)N2C(=NC[C@H]2C)c2[nH]c(C34CCC(O)(CC3)CC4)nc21,Ki,Adenosine receptor A1 [3],51 nM
CCCN1C(=O)N2C[C@@H](CC)N=C2c2[nH]c(C34CCC(O)(CC3)CC4)nc21 [listing 2 of 2 here],Ki,Adenosine receptor A2a [5],4400 nM
same,Ki,Adenosine receptor A1 [3],6 nM
same,Ki,Adenosine receptor A2a [6],2700 nM
same,Ki,Adenosine receptor A2b,580 nM
same,Ki,Adenosine receptor A1 [7],22 nM
same,Kb,Adenosine receptor A1 [8],1.32 nM
same,Ki,Adenosine receptor A3,> 10000 nM
CCCN1C(=O)N2CCN=C2c2[nH]c(C34CCC(O)(CC3)CC4)nc21,Ki,Adenosine receptor A1 [3],> 100 nM
same,Activity,[4],77%
CCCN1C(=O)N2C[C@@H](C(C)C)N=C2c2[nH]c(C34CCC(O)(CC3)CC4)nc21.Cl,CL/F,[9],21 mL/min/kg
same,ED50,Rattus norvegicus [10],0.01 mg/kg
same,bioavailability,[11],54%
same,Vdss,Rattus norvegicus [12],1.7 L/kg
same,AUC(0-t),[13],810 ng·h/mL
same,half-life,[14],2.9 h
CCCN1C(=O)N2C[C@@H](c3ccccc3)N=C2c2[nH]c(C34CCC(O)(CC3)CC4)nc21,Activity,[4],79%
CCCn1c(=O)c2nc(C34CCC(O)(CC3)CC4)[nH]c2n(CCC)c1=O,Ratio Ki,[1],275
same,Ratio Ki,[2],215
CCCn1c(=O)c2nc(C34CCC(CCC(=O)O)(CC3)CC4)[nH]c2n(CCC)c1=O.Cl,CL/F,[9],1.6 mL/min/kg
same,ED50,Rattus norvegicus [10],0.01 mg/kg
same,bioavailability,[11],99%
same,Vdss,Rattus norvegicus [12],0.3 L/kg
same,AUC(0-t),[13],10000 ng·h/mL
same,half-life,[14],3.1 h
CCCN1C(=O)N2C[C@H](CC)N=C2c2[nH]c(C34CCC(C(=O)O)(CC3)CC4)nc21,Ki,Adenosine receptor A1 [3],> 250 nM
same,Activity,[4],80%
CCCN1C(=O)N2C[C@@H](C)N=C2c2[nH]c(C34CCC(O)(CC3)CC4)nc21,Ki,Adenosine receptor A2b,2200 nM
same,Ki,Adenosine receptor A1 [7],60 nM
same,Ratio Ki,[2],37
same,Activity,[4],32%
CCCN1C(=O)N2C[C@@H](Cc3ccccc3)N=C2c2[nH]c(C34CCC(O)(CC3)CC4)nc21,Activity,[4],84%
CCCN1C(=O)N2CC[C@@H](C)N=C2c2[nH]c(C34CCC(O)(CC3)CC4)nc21,Ki,Adenosine receptor A1 [3],> 250 nM
CCCN1C(=O)N2CC[C@@H](CC)N=C2c2[nH]c(C34CCC(O)(CC3)CC4)nc21,Ki,Adenosine receptor A1 [3],> 250 nM
CCC[C@@H]1CN2C(=O)N(CCC)c3[nH]c(C45CCC(O)(CC4)CC5)nc3C2=N1,Activity,[4],90%
CCCN1C(=O)N2C[C@@H](C(C)C)N=C2c2[nH]c(C34CCC(CCC(=O)O)(CC3)CC4)nc21 [listing 1 of 2 here],Ratio Ki,[1],400
same,Ratio Ki,[2],69
same,Activity,[4],74%
CCCN1C(=O)N2C[C@@H](C(C)C)N=C2c2[nH]c(C34CCC(CCC(=O)O)(CC3)CC4)nc21.Cl,ED50,Rattus norvegicus [10],0.01 mg/kg
same,bioavailability,[11],77%
same,Vdss,Rattus norvegicus [12],0.9 L/kg
same,AUC,Rattus norvegicus [15],2600 ng·h/mL
same,half-life,[14],3.1 h
CCCN1C(=O)N2C[C@@H](CC)N=C2c2[nH]c(C34CCC(O)(CC3)CC4)nc21.Cl,CL/F,[9],18 mL/min/kg
same,ED50,Rattus norvegicus [10],0.01 mg/kg
same,bioavailability,[11],84%
same,Vdss,Rattus norvegicus [12],4.1 L/kg
same,AUC(0-t),[13],800 ng·h/mL
same,half-life,[14],3.8 h
same,solubility,[16],100 mg/mL
CCCn1c(=O)c2[nH]c(C34CCC(CCC(=O)O)(CC3)CC4)nc2n(CCC)c1=O [TONAPOFYLLINE],Ki,Adenosine receptor A2a [5],6400 nM
same,Ki,Adenosine receptor A1 [3],1 nM
same,Ki,Adenosine receptor A2b,90 nM
same,Kb,Adenosine receptor A1 [8],0.158 nM
same,Ki,Adenosine receptor A3,> 10000 nM
CCCN1C(=O)N2C[C@@H](C(C)C)N=C2c2[nH]c(C34CCC(O)(CC3)CC4)nc21 [listing 2 of 2 here],Ki,Adenosine receptor A2a [5],1600 nM
same,Ki,Adenosine receptor A1 [3],4 nM
same,Ki,Adenosine receptor A2a [6],1100 nM
same,Ki,Adenosine receptor A2b,2000 nM
same,Ki,Adenosine receptor A1 [7],35 nM
same,Kb,Adenosine receptor A1 [8],0.126 nM
same,Ki,Adenosine receptor A3,> 10000 nM
CCCn1c(=O)c2[nH]c(C34CCC(O)(CC3)CC4)nc2n(CCC)c1=O,Ki,Adenosine receptor A2a [5],550 nM
same,Ki,Adenosine receptor A1 [3],0.6 nM
same,Ki,Adenosine receptor A2b,430 nM
same,Ki,Adenosine receptor A1 [7],2 nM
same,Ki,Adenosine receptor A3,> 1000 nM
same,solubility,[16],0.1 mg/mL
CCCN1C(=O)N2C[C@@H](CC)N=C2c2[nH]c(C34CCC(CCC(=O)O)(CC3)CC4)nc21,Ki,Adenosine receptor A2a [5],> 10000 nM
same,Ratio Ki,[1],> 280
same,Ki,Adenosine receptor A2b,1900 nM
same,Ki,Adenosine receptor A1 [7],35 nM
same,Ratio Ki,[2],54
same,Activity,[4],83%
same,Ki,Adenosine receptor A3,> 10000 nM
CCCN1C(=O)N2C[C@@H](CC(C)C)N=C2c2[nH]c(C34CCC(O)(CC3)CC4)nc21,Ki,Adenosine receptor A1 [3],170 nM
same,Activity,[4],97%
CCCN1C(=O)N2C[C@H](CC)N=C2c2[nH]c(C34CCC(O)(CC3)CC4)nc21,Ki,Adenosine receptor A1 [3],> 100 nM
same,Activity,[4],70%
CCCN1C(=O)N2C(=NC[C@@H]2C)c2[nH]c(C34CCC(O)(CC3)CC4)nc21,Ki,Adenosine receptor A1 [3],69 nM
CCCN1C(=O)N2C[C@@H](C(C)C)N=C2c2[nH]c(C34CCC(CCC(=O)O)(CC3)CC4)nc21 [listing 2 of 2 here],Ki,Adenosine receptor A2a [5],18000 nM
same,Ki,Adenosine receptor A2b,3100 nM
same,Ki,Adenosine receptor A1 [7],45 nM
same,Ki,Adenosine receptor A3,> 10000 nM
